# Test results reported in PubChem BioAssay.
# Values without a mark were called inactive. Records with an inconclusive call do not appear. Activity calls are given as the source filed them.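 The calls were made as follows, unless noted: active = viability increase at or above a cutoff of the median across tested compounds plus 3 SD (cut at about 8.5% in these data, passing the limit was not always enough); inconclusive = some gains above the cutoff, reason not given; inactive = the rest.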
# Key:
# [1] = OD615 S. cerevisiae growth inhibition, permissive medium, pilot counter-assay, permissive growth control for S. cerevisiae lifespan shortening project (AID 705;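 active = growth inhibition above 25% in both replicates, a cutoff set 3 SD above the mean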); settings: OD615, 24 h, at 10 µM, hits give high values
# Method in brief: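 System – S. cerevisiae with engineered DeaD lifespan system · Buffer or medium – SC raffinose/galactose permissive medium · Schedule – cells pre-grown 4 h, then 24 h compound exposure, 30 °C humidified · Technique – culture turbidity as optical density at 615 nm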
# [2] = Restrictive medium S. cerevisiae growth inhibition, OD615, pilot screen of yeast lifespan reduction project, restrictive growth control (AID 706;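 active = growth inhibition above a set limit, 3 SD over mean compound inhibition, in both replicates, cut at about 43% in these data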;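 also: modified DeaD lifespan yeast strain shifted to restrictive glucose medium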); settings: OD615, 48 h, at 10 µM, hits give high values
# Method in brief: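 Material: engineered S. cerevisiae DeaD strain / Medium: glucose-based CSMM-D restrictive medium / Compound: single dose of 10 µM compound final, 0.25% DMSO / Timing: 4 h pre-incubation, 48 h exposure at 30 °C / Technique: OD615 absorbance reading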
# [3] = viability gain of MRP-1-high H69AR cells under doxorubicin, pilot screen, MRP-1 activator project, CellTiter-Glo, duplicate (AID 807); settings: H69AR viability with doxorubicin, CellTiter-Glo luminescence; at 10 µM; hits give high values;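 also: compound pretreatment 18-22 h then 72 h combined with doxorubicin; 0% = doxorubicin alone and 100% = vehicle without doxorubicin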
# [4] = growth suppression of beta-catenin knockout HCT116, pilot screen, human colon tumor cells (AID 823;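 active = cell viability at or below a set limit in both duplicate runs, the limit being the all-compound median minus 4 SD, cut at about 23% in these data, passing the limit was not always enough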;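 also: 0% = wells killed by 20 µM Hyamine and 100% = untreated DMSO cell wells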); settings: CellTiter-Glo, 60 h, at 10 µM, hits give low values
# [5] = growth suppression of PTEN-deleted HCT116, pilot screen, cell-based, HCT116 clonal line, CellTiter-Glo (AID 824;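 active = viability at or below 27.92% in each of two runs, the all-compound median minus 4 SD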;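 also: 0% = 20 µM Hyamine control and 100% = vehicle cell control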); settings: 60 h, at 10 µM, hits give low values
# [6] = inhibitors of the yeast RAM network, pilot screen, dse1pr::URA3 reporter, 5-FOA selection (AID 869;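 active = inhibition over a set limit, the all-compound mean plus 3 SD, in both replicate runs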;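 also: 0% = DMSO wells with no growth and 100% = 10 µM 1-NA-PP1 with full growth; RAM network block rescues cells from 5-FOA so hits raise OD615 growth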); settings: S. cerevisiae dse1pr::URA3 5-FOA growth, OD615, 2 d; at 10 µM; hits give high values; strain carries analog-sensitive mutant Cbk1 kinase
# [7] = RAM signaling pathway blockade in yeast – S. cerevisiae, Pdr1DBD-CYC8 efflux-inhibited sensitized strain, primary screen (AID 1298;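 active = RAM network inhibition above 8.4% in each of two replicates, 3 SD over the compound average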;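 also: 0% = DMSO untreated cells without growth and 100% = 10 µM 1-NA-PP1 full growth; higher means more yeast growth rescued from 5-FOA killing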); settings: S. cerevisiae cbk1-as DSE1-URA3 strain, 5-FOA growth OD615, 2 d; at 50 µM; hits give high values
SMILES,growth inhibition [1],growth inhibition [2],viability increase [3],viability [4],viability [5],inhibition [6],RAM network inhibition [7]
CCOC(=O)C1CCCN(C(=O)c2cn(CC)c3ccc(S(=O)(=O)N(C)C)cc3c2=O)C1 (stereo unspecified),-5.92%,-15.5%,-0.67%,108%,102%,0.85%,0.1%
COC(=O)CN1C(=O)COc2ccc(Cl)cc21,4.22%,-4.81%,-0.89%,104%,94%,0.605%,2.29%
CCc1ccc2c(c1)C(NC(C)=O)C(=O)N2CC (stereo unspecified),-11.8%,-3%,-0.55%,78.5%,86%,0.73%,0.8%
COC(=O)CN1C(=O)CC(C)(C)Sc2ccccc21,-16.9%,-27.1%,1.77%,103%,101%,2.17%,2.53%
Fc1cc2nc(-c3ccncc3)[nH]c2cc1F,-7.19%,-19.1%,-1.54%,109%,94.6%,0.625%,2.24%
O=C(NCCN1C(=O)C2C3C=CC(C3)C2C1=O)Nc1ccccc1O (stereo unspecified),-6.45%,-1.21%,-1.45%,106%,106%,1.5%,4.02%
c1ccc(-c2csc3ncn4cnnc4c23)cc1,-7.59%,2.29%,-1.06%,97.8%,91.4%,1.15%,2.91%
Cc1cc(NS(=O)(=O)c2ccc(NC(=O)c3cnc4scc(C)n4c3=O)cc2)nc(C)n1,-8.46%,-14.3%,-2.16%,102%,98.5%,1.31%,4.17%
c1ccc(C(Cc2nc(-c3cccnc3)no2)c2ccccc2)cc1,-8.42%,-4.57%,0.35%,90.8%,88.2%,1.46%,7.55%
CCC(C(=O)N1CC2(C)CC1CC(C)(C)C2)N1C(=O)c2ccccc2C1=O (stereo unspecified),-2.71%,-3.99%,-3.05%,91.5%,96.8%,1.57%,6%
COc1ccc(N(CC(=O)NCc2ccc3c(c2)OCO3)S(=O)(=O)c2c(C)nn(C)c2C)cc1,-12.2%,-3.47%,-2.86%,101%,101%,0.12%,2.04%
O=C(Nc1cccnc1)C(Cc1ccccc1)n1cccc1 (stereo unspecified),-15.5%,-13.4%,-4.93%,102%,91.8%,0.44%,4.6%
Cc1cccc(N2CCN(C(c3cccs3)c3nnnn3C(C)(C)C)CC2)c1C (stereo unspecified),-10.2%,-9.96%,-0.98%,55.5%,56.7%,0.97%,5.15%
O=C(CSc1ccc2nnc(-c3ccc(F)cc3)n2n1)N1CCOCC1,-5.25%,-2.17%,-2.97%,105%,96.6%,0.08%,0.47%
Cc1cccc(OCCOCCSc2ncccn2)c1,-8.47%,8.79%,-1.63%,97.9%,94.8%,0.99%,6.33%
COC(=O)c1c(N2C(=O)CCC2=O)sc2c1CCCC2,-1.48%,0.535%,-2.89%,102%,93.4%,1.26%,-1.57%
COc1ccc(S(=O)(=O)N(C)c2c(C)n(C)n(-c3ccccc3)c2=O)cc1OC,-5.13%,0.325%,-1.65%,95.5%,102%,0.535%,3.38%

SMILES,growth inhibition [1],growth inhibition [2],viability increase [3],viability [4],viability [5],inhibition [6],RAM network inhibition [7]
CCS(=O)(=O)NCCc1csc(-c2cccnc2)n1,-1.29%,-6.54%,-0.37%,102%,102%,2.48%,6.14%
Cc1nc2sc(C(c3ccco3)N3CCN(C(c4ccccc4)c4ccccc4)CC3)c(O)n2n1 (stereo unspecified),-4.01%,2.75%,-4.32%,75.6%,62.6%,1.81%,10.8%
O=C(c1ccccc1Cl)N1CCC(c2nc3c(nnn3Cc3ccco3)c(=O)[nH]2)CC1,-6.62%,-11.1%,-4.32%,92.5%,87.3%,0.69%,3.74%
Cc1ccc2c(c1)NC(=O)C(CC(=O)NCCCN1CCCCC1C)O2 (stereo unspecified),6.71%,8.33%,-1.72%,101%,101%,-0.48%,1.25%
CC1=C(C(=O)OC(C)C)C(c2c(O)ccc3ccccc23)NC(=O)N1 (stereo unspecified),2.06%,-6.33%,-3.16%,93.9%,90.7%,1.88%,2.42%
COc1ccc(Nc2nc(N)nc(CN3CCc4ccccc4C3)n2)cc1,-5.29%,-14.9%,-5.38%,44.7%,48.4%,0.725%,4.84%
O=S(=O)(Nc1nnc(-c2ccccc2)s1)c1ccc(Cl)cc1,4.67%,14.4%,-0.34%,104%,105%,3.29%,1.95%
CC(C)N(CCc1ccncc1)C(=O)Nc1ccc(Cl)c(Cl)c1,-4.55%,-1.79%,-0.23%,81.1%,87.8%,2.42%,3.94%
CC(=O)C(Sc1ccc2nnc(-c3ccc(F)cc3)n2n1)C(C)=O,2.49%,26.7%,-3.38%,91%,86.3%,-0.355%,7.13%
COc1ccc(NS(=O)(=O)c2ccc3c(c2)oc(=O)n3C)c(OC)c1,-16.1%,-28.2%,0.13%,104%,91.5%,1.07%,9.99%
COc1ccc(CCNC(=O)CSc2nnnn2-c2ccccc2)cc1,2.08%,-9.2%,-2.24%,94.7%,88.8%,1.33%,6.52%
COc1ccc(-n2nnnc2S(=O)(=O)CC(=O)N2CCCCC2)cc1,-2.05%,6.43%,-9.59%,1.47% (active),2.74% (active),0.75%,-0.17%
Cn1c(=O)c2c(nc(NCc3ccccc3)n2C)n(C)c1=O,-4.99%,-2.69%,-1.73%,99.6%,95.4%,0.45%,1.42%
O=C1C2=C(SCCS2)C(=O)N1CCCO,-1.38%,-3.45%,0.11%,98.9%,97.9%,-0.095%,3.67%
Cc1cc(Nc2ccccc2F)n2nc(C)nc2n1,-13%,-6.23%,-1.87%,99.2%,99.5%,1.95%,0.37%
O=C(Nc1ccccc1Cl)c1ccc2c(c1)N(Cc1ccc(F)cc1)C(=O)CS2=O (stereo unspecified),-5.36%,-7.24%,1.1%,83.3%,72.5%,3.9%,3.95%
